Laboratory results taken from ChEMBL document CHEMBL4765231 (J Med Chem, 2016).
pEC50, pIC50: −log10 of the molar value. Converted amounts (≈) assume the structure as drawn. The source made the active and inactive calls. The calls are words filed in the database; no cut-off is given here.

Legend:
[1] = Inhibition of late sodium current channel (unknown origin) at 25 Hz frequency by whole cell patch clamp technique; conditions: Homo sapiens
NaV1.1 = NaV1.1 (Homo sapiens, UniProt P35498); experiment: Inhibition of NaV1.1 (unknown origin) expressed in cells assessed as inhibition of peak INa current at 10 uM at 25 Hz frequency by whole-cell patch clamp method relative to control; assay type: cell-based; conditions: cells expressing NaV1.1
Method in brief: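 Whole-cell manual patch clamp on non-cardiac NaV1.x channels, run at room temperature. Series resistance was compensated 90% so the command potential was reached within microseconds.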

[2] = Metabolic stability in human microsomes assessed as half life; assay type: ADME, Microsome
[3] = Metabolic stability in rat microsomes assessed as half life; assay type: ADME, Microsome
[4] = Metabolic stability in dog microsomes assessed as half life; assay type: ADME, Canis lupus familiaris, Microsome
NaV1.5 [5] = biological target: T1, NaV1.5 (Homo sapiens, UniProt Q14524); experiment: Inhibition of human NaV1.5 expressed in HEK293 cells assessed as inhibition of peak sodium current measured at frequency 3 Hz at -20 mV resting membrane potential at 1 uM by electrophysiology assay relative to control; assay type: cell-based; conditions: HEK293 cells expressing human NaV1.5
T1 sequence (Q14524 whole entry): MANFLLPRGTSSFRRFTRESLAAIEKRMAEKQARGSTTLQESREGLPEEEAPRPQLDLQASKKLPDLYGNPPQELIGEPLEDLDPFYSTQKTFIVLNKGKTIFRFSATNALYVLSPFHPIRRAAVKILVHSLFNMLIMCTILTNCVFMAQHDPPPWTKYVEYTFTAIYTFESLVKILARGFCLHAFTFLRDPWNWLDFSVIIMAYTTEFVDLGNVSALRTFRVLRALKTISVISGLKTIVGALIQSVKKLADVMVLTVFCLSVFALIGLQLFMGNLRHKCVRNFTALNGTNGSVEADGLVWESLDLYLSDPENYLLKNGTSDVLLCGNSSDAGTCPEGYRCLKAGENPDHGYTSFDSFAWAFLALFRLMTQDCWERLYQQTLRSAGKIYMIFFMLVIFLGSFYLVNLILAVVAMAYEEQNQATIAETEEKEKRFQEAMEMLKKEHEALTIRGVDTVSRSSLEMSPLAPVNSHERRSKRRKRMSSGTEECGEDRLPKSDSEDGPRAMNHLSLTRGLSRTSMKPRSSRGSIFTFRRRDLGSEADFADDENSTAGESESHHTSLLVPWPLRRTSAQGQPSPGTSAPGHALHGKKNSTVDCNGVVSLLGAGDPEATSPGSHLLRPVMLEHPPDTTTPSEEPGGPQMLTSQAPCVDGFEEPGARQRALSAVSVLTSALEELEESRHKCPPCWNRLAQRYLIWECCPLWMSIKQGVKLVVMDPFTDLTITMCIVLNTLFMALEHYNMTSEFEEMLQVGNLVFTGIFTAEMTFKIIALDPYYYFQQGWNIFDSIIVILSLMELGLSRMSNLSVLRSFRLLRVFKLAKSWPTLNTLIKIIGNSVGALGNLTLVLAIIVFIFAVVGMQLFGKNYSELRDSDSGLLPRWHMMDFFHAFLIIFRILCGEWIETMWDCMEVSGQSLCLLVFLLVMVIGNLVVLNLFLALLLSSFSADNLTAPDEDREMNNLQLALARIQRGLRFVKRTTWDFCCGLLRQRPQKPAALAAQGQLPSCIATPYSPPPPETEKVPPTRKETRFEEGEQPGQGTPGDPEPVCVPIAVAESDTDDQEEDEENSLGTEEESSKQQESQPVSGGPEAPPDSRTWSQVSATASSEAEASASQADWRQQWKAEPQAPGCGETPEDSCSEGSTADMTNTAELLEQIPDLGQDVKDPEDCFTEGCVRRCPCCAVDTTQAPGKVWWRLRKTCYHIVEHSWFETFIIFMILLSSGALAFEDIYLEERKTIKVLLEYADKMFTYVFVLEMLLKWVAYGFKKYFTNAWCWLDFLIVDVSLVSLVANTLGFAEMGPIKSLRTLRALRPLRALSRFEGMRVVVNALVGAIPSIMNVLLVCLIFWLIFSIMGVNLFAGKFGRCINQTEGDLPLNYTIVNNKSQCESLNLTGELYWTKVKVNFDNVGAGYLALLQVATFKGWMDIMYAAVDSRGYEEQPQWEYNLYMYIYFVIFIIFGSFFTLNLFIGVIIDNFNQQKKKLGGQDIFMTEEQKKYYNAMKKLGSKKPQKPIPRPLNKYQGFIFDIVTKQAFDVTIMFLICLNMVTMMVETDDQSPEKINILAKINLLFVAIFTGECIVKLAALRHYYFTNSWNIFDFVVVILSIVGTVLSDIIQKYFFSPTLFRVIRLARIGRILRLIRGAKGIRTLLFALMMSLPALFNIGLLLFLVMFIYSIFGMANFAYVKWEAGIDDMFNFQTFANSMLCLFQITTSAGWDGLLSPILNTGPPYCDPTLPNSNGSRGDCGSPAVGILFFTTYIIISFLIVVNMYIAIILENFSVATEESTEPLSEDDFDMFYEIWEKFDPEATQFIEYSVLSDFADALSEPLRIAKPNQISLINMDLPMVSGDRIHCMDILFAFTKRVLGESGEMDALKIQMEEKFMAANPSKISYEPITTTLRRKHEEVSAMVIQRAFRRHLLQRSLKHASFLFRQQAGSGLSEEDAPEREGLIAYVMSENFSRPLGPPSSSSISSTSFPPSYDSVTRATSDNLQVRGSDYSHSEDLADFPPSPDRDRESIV

Oryctolagus cuniculus [6] = organism: Oryctolagus cuniculus; experiment: Cardioprotective activity in New Zealand White rabbit heart assessed as reversal of ATX-II induced late sodium current prolongation in change in duration of monophasic action potential at 90 percent repolarization at 1 uM by electrocardiographic analysis relative to control; assay type: functional
NaV1.5 [7] = biological target: T1, NaV1.5; experiment: Inhibition of human NaV1.5 expressed in HEK293 cells assessed as inhibition of peak sodium current measured at frequency 3 Hz at -20 mV resting membrane potential at 3 uM by electrophysiology assay relative to control; assay type: cell-based; conditions: HEK293 cells expressing human NaV1.5
Homo sapiens [8] = organism: Homo sapiens; experiment: Inhibition of late sodium current channel (unknown origin) at 1 uM at 25 Hz frequency by whole cell patch clamp technique relative to control
[9] = Solubility of compound in water; assay type: physicochemical
[10] = Ratio of drug concentration in brain to plasma of coronary artery occlusion-induced ischemia-reperfusion injury rabbit model intravenously administered with compound for 30 mins measured by LC-MS/MS analysis; assay type: ADME, Oryctolagus cuniculus; conditions: brain and plasma, iv, read-out: BPR
Oryctolagus cuniculus [11] = experiment: (§1) Cardioprotective activity in New Zealand rabbit model of LAD coronary artery occlusion-induced ischemia-reperfusion injury assessed as inhibition of ST segment elevation intravenously administered with compound for 30 mins followed by induction of ischemia for 15 mins and subsequent reperfusion for 15 mins by electrocardiographic analysis; assay type: functional
Homo sapiens [12] = organism: Homo sapiens; experiment: Inhibition of L-type calcium channel (unknown origin)
Oryctolagus cuniculus [13] = organism: Oryctolagus cuniculus; experiment: Cardioprotective activity in New Zealand White rabbit heart assessed as reversal of ATX-II induced late sodium current prolongation in change in duration of monophasic action potential at 90 percent repolarization by electrocardiographic analysis relative to control; assay type: functional, tissue-based
Oryctolagus cuniculus [14] = organism: Oryctolagus cuniculus; experiment: Cardioprotective activity in New Zealand rabbit heart assessed as reversal of ATX-II induced late sodium current increase in QT interval by electrocardiographic analysis; assay type: functional
Oryctolagus cuniculus [15] = organism: Oryctolagus cuniculus; experiment: as §1, with “at 12 uM” for “intravenously administered with compound”; assay type: functional; conditions: 1 h, time 60 min
[16] = biological target: Sodium channel protein type 1 subunit alpha (Homo sapiens, UniProt P35498); experiment: Inhibition of peak NaV1.1 (unknown origin) at 10 uM at 10 Hz frequency by manual patch clamp technique
Method in brief: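 Whole-cell manual patch clamp at room temperature, with series resistance compensated 90%.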

[17] = Inhibition of peak sodium current (unknown origin) by manual patch clamp method; set-up: species or system Homo sapiens
Oryctolagus cuniculus [18] = organism: Oryctolagus cuniculus; experiment: Cardioprotective activity in rabbit assessed as decrease in chemically-induced Torsades des Pointes at 14 uM by electrocardiographic analysis; assay type: functional; set-up: scale not given: the % may be the effect or the level left
Oryctolagus cuniculus [19] = organism: Oryctolagus cuniculus; experiment: as §1, with “at 0.28 uM” for “intravenously administered with compound”; assay type: functional; set-up: scale not given: the % may be the effect or the level left; conditions: time 60 min, 1 h
Oryctolagus cuniculus [20] = organism: Oryctolagus cuniculus; experiment: as §1, with “at 0.52 uM” for “intravenously administered with compound”; assay type: functional; set-up: scale not given: the % may be the effect or the level left; conditions: time 60 min, 1 h
[21] = Toxicity in New Zealand rabbit model of LAD coronary artery occlusion-induced ischemia-reperfusion injury assessed as effect on blood pressure at 0.28 to 0.52 uM; set-up: species or system Oryctolagus cuniculus; conditions: in vivo, dose 0.28-0.52 µM
[22] = Toxicity in New Zealand rabbit model of LAD coronary artery occlusion-induced ischemia-reperfusion injury assessed as effect on heart rate at 0.28 to 0.52 uM; set-up: species or system Oryctolagus cuniculus; conditions: in vivo, dose 0.28-0.52 µM
[23] = Toxicity in New Zealand rabbit model of LAD coronary artery occlusion-induced ischemia-reperfusion injury assessed as effect on ECG interval at 0.28 to 0.52 uM; set-up: species or system Oryctolagus cuniculus; conditions: in vivo, dose 0.28-0.52 µM
NaV1.5 [24] = biological target: T1, NaV1.5; experiment: Inhibition of human NaV1.5 expressed in HEK293 cells assessed as inhibition of peak sodium current measured at frequency 3 Hz at -120 mV resting membrane potential at 0.3 uM by electrophysiology assay relative to control; conditions: HEK293 cells expressing human NaV1.5
[25] = Toxicity in rabbit model of left circumflex artery ligation-induced ischemia assessed as increase in VT-VF at 1 mg/kg by electrocardiographic analysis; assay type: organism-based, Oryctolagus cuniculus; conditions: in vivo
[26] = Toxicity in rabbit model of left circumflex artery ligation-induced ischemia assessed as animal death at 1 mg/kg; assay type: organism-based, Oryctolagus cuniculus; conditions: in vivo

Structure (SMILES) | pIC50 [1] | inhibition at 10 µM (NaV1.1) | half-life [2] | half-life [3] | half-life [4] | inhibition (Homo sapiens [8]) | also measured
O=C1c2cc(-c3cccc(C(F)(F)F)c3)ccc2OCCN1Cc1ncccn1 | 5.52 |  |  |  |  |  | 
COc1ccnc(CN2CCOc3ccc(-c4ccc(OC(F)(F)F)cc4)cc3C2=O)n1 | 6.01 | 60% | 6.58 h | 4.52 h | 1.45 h |  | inhibition at 1 µM (NaV1.5 [5]): 27%
O=C1c2cc(-c3cccc(OC(F)(F)F)c3)ccc2OCCN1Cc1ncccn1 | 5.69 | 18% | 4.95 h | 4.9 h | 0.717 h |  | Activity (Oryctolagus cuniculus [6]): 29%; inhibition at 3 µM (NaV1.5 [7]): 3%
O=C1c2cc(-c3ccc(OC(F)(F)F)cc3)ccc2OCCN1CCc1ncccn1 | 6.00 | 67% | 0.467 h | 0.467 h | 1.55 h |  | inhibition at 3 µM (NaV1.5 [7]): 13%
COc1ccc(-c2ccc3c(c2)C(=O)N(Cc2ncccn2)CCO3)cc1 |  |  |  |  |  | 13% | 
O=C1c2cc(-c3ccc(OC(F)(F)F)c(Cl)c3)ccc2OCCN1Cc1ncccn1 | 6.11 | 33% | 6.55 h | 5.63 h |  |  | Activity (Oryctolagus cuniculus [6]): 23%; inhibition at 3 µM (NaV1.5 [7]): 15%
O=C1c2cc(-c3ccc(OC(F)(F)F)cc3)ccc2CCN1Cc1ncccn1 | 5.64 | 23% | 6.58 h | 2.5 h | 2.62 h |  | solubility [9]: 60 µM (≈ 24 µg/mL); Activity (Oryctolagus cuniculus [6]): 6%
Cc1noc(Cn2ncc3ccc(-c4ccc(OC(F)(F)F)cc4)cc3c2=O)n1 |  |  |  |  |  | 39% | Kp at 0.5 h [10]: 4.4
COc1ccccc1OCC(O)CN1CCN(CC(=O)Nc2c(C)cccc2C)CC1 (stereo unspecified) [RANOLAZINE] |  |  |  |  |  |  | pEC50 (Oryctolagus cuniculus [11]): 5.10; inhibition (Homo sapiens [12]): inactive; pIC50 (Oryctolagus cuniculus [13]): 4.80; Activity (Oryctolagus cuniculus [14]): Active; inhibition in vivo at 12 µM (Oryctolagus cuniculus [15]): 60%; inhibition (INH) [16]: Not Active; pIC50 [17]: 3.37; Activity (Oryctolagus cuniculus [18]): 60%
O=C1c2cc(-c3ccc(C(F)F)cc3)ccc2OCCN1Cc1ncccn1 |  |  |  |  |  | 17% | 
O=C1c2cc(-c3ccc(OC(F)F)cc3)ccc2OCCN1Cc1ncccn1 |  |  |  |  |  | 13% | 
O=c1c2cc(-c3ccc(C(F)(F)F)cc3)ccc2nnn1Cc1nnc(C2CC2)o1 |  |  |  |  |  | 51% | pEC50 (Oryctolagus cuniculus [11]): 6.01; Kp at 0.5 h [10]: 0.86
O=C1c2cc(-c3ccc(Cl)c(F)c3)ccc2OCCN1Cc1ncccn1 | 5.79 | 23% | 5.5 h | 1.63 h | 1.92 h |  | Activity (Oryctolagus cuniculus [6]): 58%; inhibition at 1 µM (NaV1.5 [5]): 8%
O=C1c2cc(-c3ccccc3OC(F)(F)F)ccc2OCCN1Cc1ncccn1 |  |  |  |  |  | 26% | 
O=C1c2cc(-c3ccc(C(F)(F)F)cc3)ccc2OCCN1Cc1ncccn1 | 5.97 | 60% | 5.8 h | 3.52 h | 6.18 h |  | pEC50 (Oryctolagus cuniculus [11]): 6.52; Activity (Oryctolagus cuniculus [11]; time 60.0 min): Dose-dependent effect; solubility [9]: 87 µM (≈ 34.7 µg/mL); Activity (Oryctolagus cuniculus [6]): 62%; inhibition at 3 µM (NaV1.5 [7]): 27%; Activity (Oryctolagus cuniculus [19]): 38%; Activity (Oryctolagus cuniculus [20]): 88%; Activity [21]: Non-Toxic; Activity [22]: Non-Toxic; Activity [23]: Non-Toxic
Nc1ccnc(CN2CCOc3ccc(-c4ccc(OC(F)(F)F)cc4)cc3C2=O)n1 | 5.61 | 52% |  |  |  |  | inhibition at 3 µM (NaV1.5 [7]): 37%
CC(=O)Nc1cc(OC(F)(F)F)ccc1-c1ccc2c(c1)C(=O)N(Cc1ncccn1)CCO2 |  |  |  |  |  | 4% | 
O=C1c2cc(-c3ccc(Cl)cc3)ccc2OCCN1Cc1ncccn1 | 5.79 | 31% | 3.23 h | 1.6 h | 1.05 h |  | Activity (Oryctolagus cuniculus [6]): 68%; inhibition at 3 µM (NaV1.5 [7]): 17%
CC(=O)Nc1ccnc(CN2CCOc3ccc(-c4ccc(OC(F)(F)F)cc4)cc3C2=O)n1 |  |  |  |  |  | 6% | 
O=C1c2cc(-c3ccccc3)ccc2OCCN1Cc1ncccn1 |  |  |  |  |  | 18% | 
Cc1noc(Cn2cnc3ccc(-c4ccc(OC(F)(F)F)cc4)cc3c2=O)n1 |  |  |  |  |  | 48% | Kp at 0.5 h [10]: 15
O=C1c2cc(-c3ccc(OC(F)(F)F)cc3)ccc2OCCN1Cc1ncccc1F | 6.80 | 82% | 2.48 h | 1.48 h | 3.23 h |  | inhibition at 0.3 µM (NaV1.5 [24]): 23%
O=C1c2cc(-c3ccc(OC(F)(F)F)cc3)ccc2OCCN1Cc1ccccn1 | 6.30 | 67% | 2.5 h | 1.15 h | 2.78 h |  | solubility [9]: < 1 µM
CS(=O)(=O)c1ccc(-c2ccc3c(c2)C(=O)N(Cc2ncccn2)CCO3)cc1 |  |  |  |  |  | 3% | 
O=C1c2cc(-c3ccc(C(F)(F)F)cc3)ccc2CCN1Cc1ncccn1 | 5.68 | 15% | 5.07 h | 5.9 h | 5.33 h |  | solubility [9]: 28 µM (≈ 10.7 µg/mL); Activity (Oryctolagus cuniculus [6]): 25%
O=C(NCC1CCCCN1)c1cc(OCC(F)(F)F)ccc1OCC(F)(F)F (stereo unspecified) [FLECAINIDE] |  |  |  |  |  |  | Activity [25]: Toxic; Activity [26]: Toxic
O=C1c2cc(-c3ccc(OC(F)(F)F)cc3F)ccc2OCCN1Cc1ncccn1 | 5.89 | 35% | 4.02 h | 5.13 h | 2.6 h |  | Activity (Oryctolagus cuniculus [6]): 39%; inhibition at 3 µM (NaV1.5 [7]): 37%
